Data from ChEMBL document CHEMBL1130418, “Synthesis and evaluation of 6-(dibromomethyl)-5-nitropyrimidines as potential antitumor agents” (J Med Chem, 1997).

Columns and labels:
Mus musculus [1] = species on record: Mus musculus; assay: The concentration required to decrease the estimate of the minimum fraction of leukemic cells (L1210) of mice that survived treatment to 50%; type: functional, organism-based
Summary of the method: (§1)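 Surviving-fraction estimate in L1210 suspension cultures (Fischer's medium) counted daily over 3 days across compound concentrations. The exponential part of each growth curve was extrapolated back to zero time, and the intercept was expressed as a percentage of the initial cell number. The value is the concentration that lowers this minimum surviving fraction to 50%.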

Mus musculus [2] = species on record: Mus musculus; assay: The initial growth rate of cells in the presence at the screen concentration 100 mM in leukemic cells (L1210) of mice; type: functional
Mus musculus [3] = species on record: Mus musculus; assay: Concentration required to decrease the growth rate to 50% of control; type: functional, organism-based
Summary of the method: (§2)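 Antiproliferative assay in L1210 murine leukemia or H.Ep.2 human epidermoid carcinoma cells. Cells were counted over time with compound present. Growth rate is the slope of log cell number versus time as a percentage of the control slope. IC50 is the concentration that lowers the growth rate to 50% of control. Values are usually the mean of two concentration–response determinations.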

Mus musculus [4] = species on record: Mus musculus; assay: The concentration required to decrease the estimate of the minimum fraction of leukemic cells of mice that survived treatment to 50%; no evidence of surviving cell; type: functional, organism-based
Summary of the method: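 Minimum surviving fraction was estimated by back-extrapolating the exponential portion of treated-cell growth curves to zero time, as a percentage of the initial cell number. The value is the concentration that lowers this to 50%.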

Mus musculus [5] = species on record: Mus musculus; assay: The concentration required to decrease the estimate of the minimum fraction of leukemic cells (L1210) of mice that survived treatment to 50%. * indicates cell proliferation was not slowed down at screen concentration 10 mM; type: functional; summary of the method: as §1
Mus musculus [6] = species on record: Mus musculus; assay: Concentration required to decrease the growth rate to 50% of control; cell proliferation was not slowed down at screen concentration 10 mM; type: functional, organism-based; summary of the method: as §2
Mus musculus [7] = species on record: Mus musculus; assay: The initial growth rate of cells in the presence at the screen concentration 10 mM in leukemic cells (L1210) of mice; type: functional
HEp-2 [8] = assay: The initial growth rate of cells in the presence at the screen concentration 100 mM in human epidermoid carcinoma cells (H.Ep.2); type: functional
Summary of the method: (§3)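 H.Ep.2 monolayers were seeded at 2×10^4 cells per flask and switched after 1 day to medium containing compound at the single screen concentration. Duplicate flasks were counted on days 1, 2 and 4. The initial slope of log cell number versus time is given as a percentage of the untreated control slope.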

Mus musculus [9] = species on record: Mus musculus; assay: The concentration required to decrease the estimate of the minimum fraction of leukemic cells of mice that survived treatment to 50% (L1210); no evidence of survivin cell
Mus musculus [10] = species on record: Mus musculus; assay: The concentration required to decrease the estimate of the minimum fraction of leukemic cells (L1210) of mice that survived treatment to 50%; no evidence of surviving cell; type: functional, organism-based; summary of the method: as §1
Mus musculus [11] = assay: Percent treated to untreated control was measured on Leukemia-bearing mice at the dose of 25 mg/kg; type: functional
Mus musculus [12] = assay: Percent treated to untreated control was measured on Leukemia-bearing mice at the dose of 12.5 mg/kg; type: functional
Summary of the method: (§4)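 Mice were inoculated with P388 leukemia cells, and compound was injected once daily on days 1–5 after inoculation at doses of 200 down to 6.25 mg/kg/injection. T/C% is the life span of treated mice divided by that of untreated tumor-bearing control mice, ×100.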

HEp-2 [13] = assay: Concentration required to decrease the growth rate to 50% of control on H.Ep.2 cells.; type: functional, cell-based; conditions: Homo sapiens
HEp-2 [14] = assay: The concentration required to decrease the estimate of the minimum fraction of human epidermoid carcinoma cells that survived treatment to 50% (H.Ep.2); type: functional, cell-based
Summary of the method: (§5)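 Surviving fraction in H.Ep.2 monolayers exposed to compound from day 1 after seeding, with duplicate flasks counted on days 1, 2 and 4. The exponential growth curve was back-extrapolated to zero time, and the intercept was expressed as a percentage of initial cells. The value is the concentration that lowers this minimum surviving fraction to 50%.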

Mus musculus [15] = assay: Percent treated to untreated control was measured on Leukemia-bearing mice at the dose of 6.25 mg/kg; type: functional; summary of the method: as §4
Mus musculus [16] = assay: Percent treated to untreated control was measured on Leukemia-bearing mice at the dose of 100 mg/kg; type: functional; summary of the method: as §4
Mus musculus [17] = assay: Percent treated to untreated control was measured on Leukemia-bearing mice at the dose of 50 mg/kg; type: functional; summary of the method: as §4
Mus musculus [18] = species on record: Mus musculus; assay: Concentration required to decrease the growth rate to 50% of control; cell proliferation was not slowed down at screen concentration 100 mM; type: functional, organism-based; summary of the method: as §2
Mus musculus [19] = species on record: Mus musculus; assay: The concentration required to decrease the estimate of the minimum fraction of leukemic cells (L1210) of mice that survived treatment to 50%. * indicates cell proliferation was not slowed down at screen concentration 100 mM; type: functional, organism-based; summary of the method: as §1
HEp-2 [20] = assay: The initial growth rate of cells in the presence at the screen concentration 10 mM in human epidermoid carcinoma cells (H.Ep.2); type: functional; summary of the method: as §3
HEp-2 [21] = assay: Concentration required to decrease the growth rate to 50% of control on H.Ep.2 cells; cell proliferation was not slowed at the screen concentration 100 mM; type: functional, cell-based, Homo sapiens
Mus musculus [22] = species on record: Mus musculus; assay: Concentration required to decrease the growth rate to 50% of control; cell proliferation was not slowed at the screen concentration 100 mM; type: functional, organism-based; summary of the method: as §2
HEp-2 [23] = assay: The concentration required to decrease the estimate of the minimum fraction of human epidermoid carcinoma cells that survived treatment to 50% (H.Ep.2); cell proliferation was not slowed at the screen concentration 100 mM; type: functional, cell-based; summary of the method: as §5
Mus musculus [24] = species on record: Mus musculus; assay: The concentration required to decrease the estimate of the minimum fraction of leukemic cells (L1210) of mice that survived treatment to 50%; cell proliferation was not slowed at the screen concentration 100 mM; type: functional; summary of the method: as §1
Mus musculus [25] = species on record: Mus musculus; assay: Concentration required to decrease the growth rate to 50% of control.; cell proliferation was not slowed down at screen concentration 10 mM; type: functional, organism-based; summary of the method: as §2
Mus musculus [26] = species on record: Mus musculus; assay: The concentration required to decrease the estimate of the minimum fraction of leukemic cells (L1210) of mice that survived treatment to 50%; cell proliferation was not slowed down at screen concentration 100 mM; type: functional; summary of the method: as §1
HEp-2 [27] = assay: The concentration required to decrease the estimate of the minimum fraction of human epidermoid carcinoma cells that survived treatment to 50% (H.Ep.2); cell proliferation was not slowed down at screen concentration 100 mM; type: functional, cell-based; summary of the method: as §5

## COc1nc(C=O)c([N+](=O)[O-])c(N(C)C)n1
Mus musculus [1]
  IC50: 12000 nM
Mus musculus [2]
  Control: 0%
Mus musculus [3]
  IC50: 5900 nM

## CCOc1nc(OCC)c([N+](=O)[O-])c(C(Br)Br)n1
Mus musculus [2]
  Control: 0%
Mus musculus [4]
  IC50: Not Active
Mus musculus [3]
  IC50: 7200 nM

## COc1nc(C=P(c2ccccc2)(c2ccccc2)c2ccccc2)c([N+](=O)[O-])c(OC)n1
Mus musculus [5]
  IC50: Cell proliferation not slowed
Mus musculus [6]
  IC50: Cell proliferation not slowed
Mus musculus [7]
  Control: 93%

## CNc1nc(OC)nc(C(Br)Br)c1[N+](=O)[O-]
HEp-2 [8]
  Control: 0%
Mus musculus [1]
  IC50: 2000 nM
Mus musculus [2]
  Control: 0%
Mus musculus [3]
  IC50: 2300 nM

## CCOc1nc(C(Br)Br)c([N+](=O)[O-])c(N2CCOCC2)n1
Mus musculus [9]
  IC50: Not Active
Mus musculus [2]
  Control: 13%
Mus musculus [3]
  IC50: 3600 nM

## COc1nc(N)c([N+](=O)[O-])c(C(Br)Br)n1
HEp-2 [8]
  Control: 0%
Mus musculus [2]
  Control: 0%
Mus musculus [10]
  IC50: Not Active
Mus musculus [11]
  T/C: 91%
Mus musculus [12]
  T/C: 100%
HEp-2 [13]
  IC50: 1600 nM
HEp-2 [14]
  IC50: 3300 nM
Mus musculus [15]
  T/C: 104%
Mus musculus [3]
  IC50: 2000 nM

## COc1nc(CBr)c([N+](=O)[O-])c(OC)n1
HEp-2 [8]
  Control: 0%
Mus musculus [1]
  IC50: 25000 nM
Mus musculus [2]
  Control: 0%
Mus musculus [3]
  IC50: 8000 nM

## COc1nc(C(Br)Br)c([N+](=O)[O-])c(N2CCOCC2)n1
HEp-2 [8]
  Control: 0%
Mus musculus [1]
  IC50: 560 nM
Mus musculus [2]
  Control: 0%
Mus musculus [16]
  T/C: 87%
Mus musculus [11]
  T/C: 109%
HEp-2 [13]
  IC50: 1600 nM
HEp-2 [14]
  IC50: 2800 nM
Mus musculus [17]
  T/C: 101%
Mus musculus [3]
  IC50: 320 nM

## Cc1nc(Cl)nc(Cl)c1[N+](=O)[O-]
Mus musculus [18]
  IC50: Cell proliferation not slowed
Mus musculus [2]
  Control: 104%
Mus musculus [19]
  IC50: Cell proliferation not slowed

## COc1nc(C(Br)Br)c([N+](=O)[O-])c(N2CCCC2)n1
Mus musculus [1]
  IC50: 1000 nM
Mus musculus [7]
  Control: 0%
Mus musculus [3]
  IC50: 900 nM

## CCN(CC)c1nc(OC)nc(C(Br)Br)c1[N+](=O)[O-]
HEp-2 [8]
  Control: 0%
Mus musculus [1]
  IC50: 5600 nM
Mus musculus [2]
  Control: 0%
Mus musculus [3]
  IC50: 5800 nM

## COc1nc(OC)c([N+](=O)[O-])c(C(Br)Br)n1
HEp-2 [8]
  Control: 0%
Mus musculus [2]
  Control: 0%
Mus musculus [4]
  IC50: Not Active
HEp-2 [13]
  IC50: 2500 nM
HEp-2 [14]
  IC50: 2700 nM
Mus musculus [3]
  IC50: 1900 nM

## COc1nc(C(Br)Br)c([N+](=O)[O-])c(N2CCCCC2)n1
HEp-2 [20]
  Control: 36%
Mus musculus [1]
  IC50: 1800 nM
Mus musculus [7]
  Control: 0%
Mus musculus [3]
  IC50: 540 nM

## COc1nc(C)c([N+](=O)[O-])c(OC)n1
HEp-2 [21]
  IC50: Cell proliferation not slowed
Mus musculus [22]
  IC50: Cell proliferation not slowed
HEp-2 [23]
  IC50: Cell proliferation not slowed
HEp-2 [8]
  Control: 90%
Mus musculus [2]
  Control: 104%
Mus musculus [24]
  IC50: Cell proliferation not slowed

## COc1nc(/C=C\N(C)C)c([N+](=O)[O-])c(OC)n1
Mus musculus [25]
  IC50: Cell proliferation not slowed
Mus musculus [5]
  IC50: Cell proliferation not slowed
Mus musculus [7]
  Control: 87%

## CCCOc1nc(C(Br)Br)c([N+](=O)[O-])c(N2CCOCC2)n1
Mus musculus [1]
  IC50: 6100 nM
Mus musculus [7]
  Control: 13%
Mus musculus [3]
  IC50: 2300 nM

## COc1nc(CO)c([N+](=O)[O-])c(N2CCOCC2)n1
HEp-2 [21]
  IC50: Cell proliferation not slowed
HEp-2 [8]
  Control: 100%
Mus musculus [18]
  IC50: Cell proliferation not slowed
Mus musculus [26]
  IC50: Cell proliferation not slowed
HEp-2 [27]
  IC50: Cell proliferation not slowed
Mus musculus [2]
  Control: 100%
